These results are taken from paper PMC3010304 (Bioorganic & medicinal chemistry letters, 2010).

Data set [1] relates to PC3 (human prostate cancer). As to the kind of experiment: MTT cytotoxicity assay, PC3. Particulars: 48 h, means of three experiments, NA = no activity. It is filed as cell-based. Background: Tetrazolium dyes change colour on reduction, which living cells bring about.
Data set [2] concerns HIV-1NL4-3. The data set can be described thus: HIV-1NL4-3 replication inhibition assay in MT-4 lymphocytes. Particulars: HIV-1NL4-3 infected MT-4 cells. It is filed as cell-based. The procedure, abridged: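 MT-4 cells infected with HIV-1 NL4-3 variants at a multiplicity of infection of 0.01, in a microtiter-plate replication screen.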
In data set [3] the target is T1, rabbit muscle glycogen phosphorylase a (RMGPa) (Oryctolagus cuniculus, UniProt P00489).
T1 sequence (P00489 1-843): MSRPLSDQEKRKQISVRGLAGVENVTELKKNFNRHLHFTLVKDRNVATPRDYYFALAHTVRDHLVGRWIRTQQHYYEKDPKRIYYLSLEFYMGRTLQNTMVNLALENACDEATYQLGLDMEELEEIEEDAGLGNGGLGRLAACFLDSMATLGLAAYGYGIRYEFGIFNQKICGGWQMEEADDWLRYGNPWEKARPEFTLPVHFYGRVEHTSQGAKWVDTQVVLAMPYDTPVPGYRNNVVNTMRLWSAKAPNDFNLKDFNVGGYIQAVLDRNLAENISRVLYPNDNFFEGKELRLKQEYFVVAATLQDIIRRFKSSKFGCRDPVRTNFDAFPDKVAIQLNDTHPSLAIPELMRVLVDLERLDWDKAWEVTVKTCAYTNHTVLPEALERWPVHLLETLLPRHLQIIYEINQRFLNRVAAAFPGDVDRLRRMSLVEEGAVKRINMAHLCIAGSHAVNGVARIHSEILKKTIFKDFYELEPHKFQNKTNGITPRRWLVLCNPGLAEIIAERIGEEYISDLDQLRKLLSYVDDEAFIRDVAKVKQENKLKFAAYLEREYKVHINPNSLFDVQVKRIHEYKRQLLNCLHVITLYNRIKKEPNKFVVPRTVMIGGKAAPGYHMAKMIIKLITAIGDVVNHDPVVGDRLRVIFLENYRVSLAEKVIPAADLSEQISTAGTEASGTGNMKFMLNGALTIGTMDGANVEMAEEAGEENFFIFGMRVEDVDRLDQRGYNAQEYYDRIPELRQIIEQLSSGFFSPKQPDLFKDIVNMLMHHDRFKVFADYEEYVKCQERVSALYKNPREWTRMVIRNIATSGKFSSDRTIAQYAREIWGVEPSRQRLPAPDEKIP
The data set can be described thus: Inhibition of rabbit muscle glycogen phosphorylase a. It is filed as biochemical. The note with it: for GP inhibitory potency relative to betulin (3): fold more potent than 3.

Data set [4] has as its system MCF-7 (human breast cancer). As to the kind of experiment: MTT cytotoxicity assay, MCF-7. The format is cell-based. Particulars: 48 h.
Data set [5] concerns A549 (human lung carcinoma). As to the kind of experiment: MTT cytotoxicity assay, A549. It is filed as cell-based. Particulars: 48 h.
Data set [6] deals with HIV-1IIIB. The note with it: HIV-1IIIB infected C8166 cell lines; cited from earlier work.

For the compound `C=C(C)[C@@H]1CC[C@]2(COC(c3ccccc3)(c3ccccc3)c3ccccc3)CC[C@]3(C)[C@H](CC[C@@H]4[C@@]5(C)[C@H](C(=O)OC)[C@H](OC(C)=O)C(C)(C)[C@@H]5CC[C@]43C)[C@@H]12` [Compound 9], the “IC50 ±SD, cytotoxic activity, PC3” value in data set [1] was “inactive”. For the compound `C=C(C)[C@@H]1CC[C@]2(CO)CC[C@]3(C)[C@H](CC[C@@H]4[C@@]5(C)CC[C@H](O)C(C)(C)[C@@H]5CC[C@]43C)[C@@H]12` [Compound 3, betulin], the “anti-HIV-1 activity (result in words)” value in data set [2] is on record as “did not exhibit significant antiviral activity”. `C=C(C)[C@@H]1CC[C@]2(COC(c3ccccc3)(c3ccccc3)c3ccccc3)CC[C@]3(C)[C@H](CC[C@@H]4[C@@](C)(CC(=O)O)[C@H](C(C)(C)C(=O)O)CC[C@]43C)[C@@H]12` [Compound 5]: in data set [3], the “GP inhibitory potency relative to betulin (3)” value is around 200 fold. The “GP inhibitory potency relative to compound 6” value in data set [3] (fold more potent than 6) stood at 14 fold. As for `C=C(C)[C@@H]1CC[C@]2(COC(c3ccccc3)(c3ccccc3)c3ccccc3)CC[C@]3(C)[C@H](CC[C@@H]4[C@@]5(C)[C@H](C(=O)OC)[C@H](O)C(C)(C)[C@@H]5CC[C@]43C)[C@@H]12` [Compound 8], the “IC50 ±SD, cytotoxic activity, PC3” value in data set [1] is “inactive”.

For the compound `C=C(C)[C@@H]1CC[C@]2(C(=O)O)CC[C@]3(C)[C@H](CC[C@@H]4[C@@]5(C)[C@@H](C(=O)O)[C@H](O)C(C)(C)[C@@H]5CC[C@]43C)[C@@H]12` [Compound 2a, ceanothic acid], the “anti-HIV-1 activity (result in words)” value in data set [2] was “no anti-HIV-1 activity”. Turning to `C=C(C)[C@@H]1CC[C@]2(COC(c3ccccc3)(c3ccccc3)c3ccccc3)CC[C@]3(C)[C@H](CC[C@@H]4[C@@](C)(CC(=O)OC)[C@H](C(C)(C)C(=O)OC)CC[C@]43C)[C@@H]12` [Compound 6], in data set [3], the “GP inhibitory potency relative to betulin (3)” value worked out at 14 fold. As for `C=C(C)[C@@H]1CC[C@]2(C(=O)O)CC[C@]3(C)[C@H](CC[C@@H]4[C@@]5(C)[C@H](C(=O)O)[C@H](O)C(C)(C)[C@@H]5CC[C@]43C)[C@@H]12` [Compound 1, Epiceanothic acid], in data set [4], the “decrease of cytotoxic activity against MCF-7 compared with 12” value is “more than 20 fold”. The “decrease of cytotoxic activity against A549 compared with 12” value in data set [5] is “more than 20 fold”. Besides, the “EC50, anti-HIV-1 replication activity” value in data set [6] is below 0.064 µg/mL.
